From ChEMBL document CHEMBL1154106, “Inhibitory effects of 5-benzylidene barbiturate derivatives on mushroom tyrosinase and their antibacterial activities” (Eur J Med Chem, 2009) come the findings set out here.

Assay [1] has as its system Staphylococcus aureus. As to the kind of experiment: Antibacterial activity against Staphylococcus aureus after 24 hrs by agar dilution method. The format is functional. The method, boiled down: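 MIC by agar dilution on Mueller–Hinton agar containing twofold serial dilutions from a 1 mg/mL DMSO stock. Final levels 50, 25, 12.5, 6.25, 3.1, 1.5, 0.8, 0.4 and 0.2. Inoculum was 16–18 h cultures at 0.5 McFarland; plates incubated 37 °C for 24 h. MIC is the lowest concentration preventing visible growth; levofloxacin was the reference.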

The test system of assay [2] is Staphylococcus epidermidis. Kind of assay: Antibacterial activity against Staphylococcus epidermidis at 1 mg/ml after 24 hrs by agar dilution method. Type of assay: functional, organism-based. The method, boiled down: (§1)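 Agar well diffusion: overnight (16–18 h, 37 °C) cultures set to 0.5 McFarland and mixed into Mueller–Hinton agar. Compound stock 1 mg/mL in DMSO loaded into 6 mm wells, with DMSO as control and levofloxacin as reference. Plates incubated 37 °C for 24 h. Read-out is the diameter of the growth-inhibition zone around each well.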

The subject of assay [3] is Bacillus cereus. As to the kind of experiment: Antibacterial activity against Bacillus cereus at 1 mg/ml after 24 hrs by agar dilution method. The format is functional, organism-based.
In assay [4] the test system is Staphylococcus. As to the kind of experiment: Antibacterial activity against Staphylococcus albus at 1 mg/ml after 24 hrs by agar dilution method. The format is functional, organism-based.
The subject of assay [5] is Pseudomonas aeruginosa. As to the kind of experiment: Antibacterial activity against Pseudomonas aeruginosa at 1 mg/ml after 24 hrs by agar dilution method. Type of assay: functional, organism-based. The method, boiled down: as §1
For assay [6], the target named is T1, Tyrosinase (Agaricus bisporus) (UniProt O42713).
T1 sequence (whole entry): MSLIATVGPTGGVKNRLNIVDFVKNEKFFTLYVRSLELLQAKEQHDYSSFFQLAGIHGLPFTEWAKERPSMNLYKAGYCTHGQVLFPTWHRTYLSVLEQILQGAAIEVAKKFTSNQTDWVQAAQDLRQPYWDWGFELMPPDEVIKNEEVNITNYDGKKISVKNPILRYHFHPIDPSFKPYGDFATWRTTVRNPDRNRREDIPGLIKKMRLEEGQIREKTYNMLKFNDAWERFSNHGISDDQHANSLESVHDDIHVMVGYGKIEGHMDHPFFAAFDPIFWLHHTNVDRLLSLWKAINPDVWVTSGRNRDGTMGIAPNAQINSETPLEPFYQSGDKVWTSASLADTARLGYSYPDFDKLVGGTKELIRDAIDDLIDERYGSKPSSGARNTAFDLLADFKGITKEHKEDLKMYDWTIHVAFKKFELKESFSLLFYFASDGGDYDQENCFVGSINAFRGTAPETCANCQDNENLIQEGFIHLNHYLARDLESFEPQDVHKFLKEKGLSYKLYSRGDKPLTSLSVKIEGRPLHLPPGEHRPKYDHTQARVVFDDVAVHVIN
As to the kind of experiment: Inhibition of mushroom tyrosinase at 200 uM. The method, boiled down: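 Single-concentration check in the mushroom tyrosinase diphenolase assay. Conditions: 0.5 mM L-DOPA, 50 mM phosphate buffer pH 6.8, enzyme 0.5 mg/mL, 25 °C, 2.0% DMSO final with DMSO controls. Activity read as dopachrome absorbance at 475 nm over 1 min.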

In assay [7] the test system is Escherichia coli. Kind of assay: Antibacterial activity against Escherichia coli at 1 mg/ml after 24 hrs by agar dilution method. The format is functional, organism-based.
Assay [8] deals with T2, Tyrosinase (Agaricus bisporus, UniProt O42713).
T2 sequence (O42713 whole entry): T1 sequence (whole entry)
Kind of assay: Inhibition of mushroom tyrosinase. The method, boiled down: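 Mushroom tyrosinase diphenolase assay: 1 mL reaction with 0.5 mM L-DOPA in 50 mM sodium phosphate buffer, pH 6.8, enzyme final 0.5 mg/mL, 25 °C. Compounds dissolved in DMSO (2.0% final); DMSO-only controls run. Dopachrome formation followed at 475 nm for 1 min. IC50 interpolated from dose–response curves; means of three experiments.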

Converted amounts (≈) assume the structure as drawn. The source made the active and inactive calls. The calls are words filed in the database; no cut-off is given here.

In assay [1], `COCCCCOc1ccc(CC2C(=O)NC(=O)NC2=O)cc1` gave an MIC above 12.5 µg/mL. Further, the result in assay [2], in assay [3], in assay [4], in assay [5] and in assay [7] was inactive. For the same compound, the inhibition in assay [6] was 1.15%. The same compound had an IC50 in assay [8] above 200 µM.
Consider `COCCOCCOc1ccc(C=C2C(=O)NC(=S)NC2=O)cc1`, for which the MIC in assay [1] is above 12.5 µg/mL. The result in assay [2], in assay [3], in assay [4], in assay [5] and in assay [7] was inactive. Moreover, the inhibition in assay [6] turned out to be 100%. Moreover, the IC50 in assay [8] amounted to 34.2 µM.
As for `COCCOCCOc1ccc(CC2C(=O)NC(=O)NC2=O)cc1`, in assay [1], the MIC is above 12.5 µg/mL. The result in assay [2], in assay [3], in assay [4], in assay [5] and in assay [7] was inactive. In addition, the inhibition in assay [6] was 14.3%. Further, the IC50 in assay [8] was above 200 µM.
Take `COCCOCCOc1ccc(CC2C(=O)NC(=S)NC2=O)cc1`: the MIC in assay [1] is above 12.5 µg/mL. Moreover, the outcome in assay [2], in assay [3], in assay [4], in assay [5] and in assay [7] was inactive. The compound further registered an inhibition in assay [6] of 97.5%. The same compound displayed an IC50 in assay [8] of 132 µM.
In the case of `COCCCCOc1ccc(CC2C(=O)NC(=S)NC2=O)cc1`, the MIC in assay [1] is above 12.5 µg/mL. The result in assay [2], in assay [3], in assay [4], in assay [5] and in assay [7] was inactive. In addition, the inhibition in assay [6] came out at 9.85%. This compound had an IC50 in assay [8] above 200 µM.
`COCCOc1ccc(CC2C(=O)NC(=O)NC2=O)cc1`: in assay [1], the MIC was above 12.5 µg/mL. The result in assay [2], in assay [3], in assay [4], in assay [5] and in assay [7] was inactive. The same compound displayed an inhibition in assay [6] of 23.1%. This compound also came in with an IC50 in assay [8] above 200 µM.
For `CCCCOCCOc1ccc(CC2C(=O)NC(=S)NC2=O)cc1`, it took 6.25 µg/mL (≈ 17.8 µM) to inhibit growth in assay [1] (MIC). For the same compound, the result in assay [2], in assay [3], in assay [4], in assay [5] and in assay [7] was inactive. For the same compound, the inhibition in assay [6] was 78.7%. Besides, in assay [8], the IC50 worked out at 179 µM.
`COCCCCOc1ccc(C=C2C(=O)NC(=S)NC2=O)cc1`: the MIC in assay [1] was above 25 µg/mL. Besides, the result in assay [2], in assay [3], in assay [4], in assay [5] and in assay [7] was inactive. For the same compound, the inhibition in assay [6] worked out at 100%. The compound also had an IC50 in assay [8] of 77.8 µM.
